Assay results as given in ChEMBL document CHEMBL1151765, “Rational design of substituted diarylureas: a scaffold for binding to G-quadruplex motifs” (J Med Chem, 2008).
Calls of active or inactive are those of the source. The rule behind the calls is not given here.

How the values were obtained:
[1] = Stabilization of d[AGAG3AG2GCGCTG3AG2AG3GCT] sequence of c-kit1 G-quadruplex DNA assessed as change in melting temperature at 1 uM by FRET assay
Summary of the method: (§1)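 Dual-labelled FAM/TAMRA oligos at 400nM in 60mM KCl potassium cacodylate buffer, pH 7.4, heated to 85 °C for 10 min, then cooled. Ligand added to 1µM; buffer alone as negative control. Excitation 450–495nm, emission read at 515–545nm every 0.5 °C from 30–100 °C. ΔTm is ligand Tm minus control Tm, from four experiments ± maximum sd; c-kit1 curves fitted to sigmoids.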

[2] = Stabilization of d[G3(T2AG3)3] sequence of F21T telomeric G-quadruplex DNA assessed as change in melting temperature at 1 uM by FRET assay
Summary of the method: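 Dual-labelled oligo (5′-FAM, 3′-TAMRA) at 400nM in FRET buffer (60mM KCl, K cacodylate, pH 7.4), heated to 85 °C for 10 min, cooled to room temperature. Ligand added from DMSO dilution. Excitation 450–495nm, emission 515–545nm, read every 0.5 °C from 30–100 °C. ΔTm from four experiments: averaged ligand Tm minus averaged buffer-control Tm, ± maximum sd.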

[3] = Stabilization of d[C3G3CG3CGCGAG3AG4AG2] sequence of c-kit2 G-quadruplex DNA assessed as change in melting temperature at 1 uM by FRET assay; summary of the method: as §1
[4] = Stabilization of d[(TA)2GC(TA)2T6(TA)2]GC(TA)2 sequence of duplex DNA assessed as change in melting temperature at 1 uM by FRET assay; summary of the method: as §1
[5] = Stabilization of d[G3(T2AG3)3] sequence of F21T telomeric G-quadruplex DNA assessed as change in melting temperature at 1 uM by FRET assay relative to BRACO-19 in presence of calf thymus DNA
Summary of the method: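 F21T FRET melting with ligand at 1µM in the presence of calf thymus DNA competitor at increasing bp concentrations. Retained stabilization, from three experiments, normalized to the ligand's ΔTm with no competitor (100%) ± normalized sd.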

[6] = organism: Homo sapiens; experiment: Binding affinity to biotin-labeled human telomeric d[AG3(T2AG3)3] sequence by surface plasmon resonance analysis
Summary of the method: (§2)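 Streptavidin chip with 5′-biotinylated DNA immobilized to 350-400 RU; blank reference flow cell. Run in 10mM HEPES, 100mM KCl, 3mM EDTA, P20 surfactant, pH 7.3, 25°C. Ligand 1nM to 10µM (from 20mM DMSO stock) injected at 50µl/min for 5–10 min to steady state, then 10 min buffer dissociation; glycine pH 2.0 regeneration between cycles.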

[7] = Binding affinity to biotin-labeled d[(AG3)2CGCTG3AG2AG3] sequence of c-kit1 G-quadruplex DNA by surface plasmon resonance analysis; summary of the method: as §2
[8] = Binding affinity to biotin-labeled d[(CG3)2CGCGAG3AG4] sequence of c-kit2 G-quadruplex DNA by surface plasmon resonance analysis; summary of the method: as §2
[9] = Binding affinity to biotin-labeled d[(AG3TG4)2A] sequence of c-myc G-quadruplex DNA by surface plasmon resonance analysis; summary of the method: as §2
[10] = Binding affinity to biotin-labeled d[CGA2T2CGTCTC2GA2T2CG] sequence of duplex DNA by surface plasmon resonance analysis; summary of the method: as §2
[11] = Selectivity ratio of equilibrium binding constant K for human telomeric d[AG3(T2AG3)3] sequence to equilibrium binding constant K for d[CGA2T2CGTCTC2GA2T2CG] sequence of duplex DNA
[12] = Selectivity ratio of equilibrium binding constant K for d[(AG3)2CGCTG3AG2AG3] sequence of c-kit1 G-quadruplex DNA to equilibrium binding constant K for d[CGA2T2CGTCTC2GA2T2CG] sequence of duplex DNA
[13] = Selectivity ratio of equilibrium binding constant K for d[(CG3)2CGCGAG3AG4] sequence of c-kit2 G-quadruplex DNA to equilibrium binding constant K for d[CGA2T2CGTCTC2GA2T2CG] sequence of duplex DNA
[14] = Selectivity ratio of equilibrium binding constant K for d[(AG3TG4)2A] sequence of c-myc G-quadruplex DNA to equilibrium binding constant K for d[CGA2T2CGTCTC2GA2T2CG] sequence of duplex DNA
[15] = target: T1, Telomerase reverse transcriptase (Homo sapiens, UniProt O14746); experiment: Inhibition of telomerase by TRAP-LIG assay
[16] = target: T1, Telomerase reverse transcriptase; experiment: Inhibition of telomerase at 50 uM by TRAP-LIG assay relative to control
[17] = system: MCF7; experiment: Cytotoxicity against human MCF7 cells after 96 hrs by SRB assay; type: functional, cell-based; settings: MCF7, 96 h
[18] = system: A549; experiment: Cytotoxicity against human A549 cells after 96 hrs by SRB assay; type: functional, cell-based; settings: A549, 96 h
[19] = Cytotoxicity against human WI38 cells after 96 hrs by SRB assay; type: cell-based; settings: WI-38, 96 h
[20] = system: MCF7; experiment: Cytotoxicity against human MCF7 cells assessed as population doubling at 1 uM after 1 week […] relative to control; type: functional
Summary of the method: (§3)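 MCF7 cells (1×10^5) treated with sub-cytotoxic ligand concentrations for 1 week, biweekly dosing. Cells counted by haemocytometer; population doublings n = (log Pn – log P0)/log2. Values normalized to vehicle control (100%) ± sd, two independent concentrations per ligand.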

[21] = system: MCF7; experiment: Cytotoxicity against human MCF7 cells assessed as population doubling at 1.75 uM after 1 week […] relative to control; type: functional; summary of the method: as §3
[22] = system: MCF7; experiment: Cytotoxicity against human MCF7 cells assessed as population doubling at 2.25 uM after 1 week […] relative to control; type: functional; summary of the method: as §3
[23] = system: MCF7; experiment: Cytotoxicity against human MCF7 cells assessed as cell senescence at 1.75 uM after 1 week by beta-galactosidase assay; type: functional
[24] = system: MCF7; experiment: Cytotoxicity against human MCF7 cells assessed as cell senescence at 2.25 uM after 1 week by beta-galactosidase assay; type: functional
[25] = system: A549; experiment: Selectivity ratio of IC50 for human A549 cells to IC50 for human WI38 cells
[26] = system: MCF7; experiment: Cytotoxicity against human MCF7 cells assessed as population doubling at 5 uM after 1 week […] relative to control; type: functional; summary of the method: as §3
[27] = system: MCF7; experiment: Cytotoxicity against human MCF7 cells assessed as population doubling at 10 uM after 1 week […] relative to control; type: functional; summary of the method: as §3
[28] = system: MCF7; experiment: Cytotoxicity against human MCF7 cells assessed as cell senescence at 5 uM after 1 week by beta-galactosidase assay; type: functional
[29] = system: MCF7; experiment: Cytotoxicity against human MCF7 cells assessed as cell senescence at 10 uM after 1 week by beta-galactosidase assay; type: functional
[30] = system: MCF7; experiment: Selectivity ratio of IC50 for human MCF7 cells to IC50 for human WI38 cells
[31] = system: MCF7; experiment: Cytotoxicity against human MCF7 cells assessed as population doubling at 2 uM after 1 week […] relative to control; type: functional; summary of the method: as §3
[32] = system: MCF7; experiment: Cytotoxicity against human MCF7 cells assessed as cell senescence at 1 uM after 1 week by beta-galactosidase assay; type: functional
[33] = system: MCF7; experiment: Cytotoxicity against human MCF7 cells assessed as cell senescence at 2 uM after 1 week by beta-galactosidase assay; type: functional
[34] = system: MCF7; experiment: Cytotoxicity against human MCF7 cells assessed as population doubling at 3.50 uM after 1 week […] relative to control; type: functional; summary of the method: as §3
[35] = system: MCF7; experiment: Cytotoxicity against human MCF7 cells assessed as population doubling at 7 uM after 1 week […] relative to control; type: functional; summary of the method: as §3
[36] = system: MCF7; experiment: Cytotoxicity against human MCF7 cells assessed as cell senescence at 3.5 uM after 1 week by beta-galactosidase assay; type: functional

T1 sequence (O14746 whole entry): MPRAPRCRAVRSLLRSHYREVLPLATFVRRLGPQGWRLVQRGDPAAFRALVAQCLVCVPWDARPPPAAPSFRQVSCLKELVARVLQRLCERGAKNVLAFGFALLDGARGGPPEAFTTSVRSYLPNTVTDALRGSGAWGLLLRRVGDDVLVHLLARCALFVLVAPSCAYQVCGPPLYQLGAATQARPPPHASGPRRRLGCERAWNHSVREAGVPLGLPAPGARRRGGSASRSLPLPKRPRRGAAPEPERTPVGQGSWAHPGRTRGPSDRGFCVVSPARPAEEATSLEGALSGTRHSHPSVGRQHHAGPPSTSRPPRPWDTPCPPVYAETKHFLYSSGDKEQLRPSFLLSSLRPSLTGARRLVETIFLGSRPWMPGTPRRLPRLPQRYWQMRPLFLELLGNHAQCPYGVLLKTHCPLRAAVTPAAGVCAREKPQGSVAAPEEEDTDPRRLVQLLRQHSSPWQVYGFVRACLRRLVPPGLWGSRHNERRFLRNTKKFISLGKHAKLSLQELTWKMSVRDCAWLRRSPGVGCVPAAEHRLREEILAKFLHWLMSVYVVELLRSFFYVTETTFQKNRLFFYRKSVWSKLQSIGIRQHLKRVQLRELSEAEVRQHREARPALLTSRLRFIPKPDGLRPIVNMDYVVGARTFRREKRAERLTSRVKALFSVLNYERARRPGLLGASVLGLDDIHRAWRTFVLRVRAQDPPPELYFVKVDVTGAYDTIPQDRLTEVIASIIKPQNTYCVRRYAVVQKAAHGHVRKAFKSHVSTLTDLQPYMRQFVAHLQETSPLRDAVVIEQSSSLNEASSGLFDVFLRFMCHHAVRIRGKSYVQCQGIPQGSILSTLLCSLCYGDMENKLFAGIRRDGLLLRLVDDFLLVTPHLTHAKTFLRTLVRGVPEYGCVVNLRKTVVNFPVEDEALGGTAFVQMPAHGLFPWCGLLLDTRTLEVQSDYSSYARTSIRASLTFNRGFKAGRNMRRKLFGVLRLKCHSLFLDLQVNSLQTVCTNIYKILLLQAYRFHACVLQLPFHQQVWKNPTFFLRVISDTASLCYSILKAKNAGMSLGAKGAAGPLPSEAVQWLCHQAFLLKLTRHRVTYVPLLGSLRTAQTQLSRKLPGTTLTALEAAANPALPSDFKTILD

SMILES | change in melting temperature (ΔTm) [1] [°C] | change in melting temperature (ΔTm) [2] [°C] | change in melting temperature (ΔTm) [3] [°C] | change in melting temperature (ΔTm) [4] [°C] | Activity [5] | KA [6] [×10⁶ /M] | KA [7] [×10⁶ /M] | KA [8] [×10⁶ /M] | KA [9] [×10⁶ /M] | KA [10] [×10³ /M] | Selectivity ratio [11] | Selectivity ratio [12] | Selectivity ratio [13] | Selectivity ratio [14] | EC50 [15] [µM] | inhibition [16] [%] | IC50 [17] [µM] | IC50 [18] [µM] | IC50 [19] [µM] | Ratio IC50 [25] | also measured
O=C(CCN1CCCC1)Nc1ccc(NC(=O)c2cccc(NC(=O)Nc3cccc(C(=O)Nc4ccc(NC(=O)CCN5CCCC5)cc4)c3)c2)cc1 | 10.2 | 13.5 | 18.7 | 0.4 | Active | 1.1 | 1.4 | 5 | 2.1 | < 1 | > 400 | > 400 | > 400 | > 400 | > 50 | 6 | 2.6 | 5.3 | 7.5 |  | Activity [20]: 110.4%; Activity [21]: 109.6%; Activity [22]: 66.5%; Activity [23]: 3.1%; Activity [24]: 2.4%
O=C(CN1CCCC1)Nc1ccc(NC(=O)c2cccc(NC(=O)Nc3cccc(C(=O)Nc4ccc(NC(=O)CN5CCCC5)cc4)c3)c2)cc1 | 3.6 | 7.9 | 11.3 |  | Active | 1.4 | 2.1 | 5.1 | 14 | < 1 | > 400 | > 400 | > 400 | > 400 | > 50 | 21 | 14.4 | > 50 | 16.4 | 0.3 | Activity [26]: 92.2%; Activity [27]: 73.1%; Activity [28]: 1%; Activity [29]: 1.7%
O=C(CCN1CCCC1)Nc1cccc(NC(=O)c2ccc(NC(=O)Nc3ccc(C(=O)Nc4cccc(NC(=O)CCN5CCCC5)c4)cc3)cc2)c1 | 0.5 | 5.1 | 7.5 | 4.9 |  |  |  |  |  |  |  |  |  |  |  |  | 3.2 | 4.3 | > 50 | 11.6 | Ratio IC50 [30]: 15.6; Activity [20]: 82.9%; Activity [31]: 44%; Activity [32]: 3%; Activity [33]: 4.1%
O=C(CCCN1CCCC1)Nc1ccc(NC(=O)c2cccc(NC(=O)Nc3cccc(C(=O)Nc4ccc(NC(=O)CCCN5CCCC5)cc4)c3)c2)cc1 | 10.1 | 12 | 17.1 |  | Active | 0.4 | 0.4 | 3.1 | 0.9 | < 1 | > 400 | > 400 | > 400 | > 400 | > 50 | 36 | 11.1 | > 50 | > 50 | 1 | Activity [34]: 96%; Activity [35]: 81.5%; Activity [36]: 1.6%
